We go through two molecules from ChEMBL document CHEMBL4000256, “Light-Regulated NO Release as a Novel Strategy To Overcome Doxorubicin Multidrug Resistance” (ACS Med Chem Lett, 2017).

Data set [1] is filed under the species Homo sapiens. The data set can be described thus: Inhibition of ABC transporter in 7 mW/cm'2 irradiated human M14 cells assessed as increase in nitrite release at 5 uM measured after 20 mins by Griess reagent based spectrophotometric method. The procedure, abridged:
(§1)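 M14 melanoma cells held 20 min at room temperature in PBS, either in the dark or under 400 nm light (7 mW/cm2), with 5 μM compound alone or alongside 5 μM doxorubicin. Nitrite in the supernatant measured by Griess assay, in triplicate, n = 3.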
In general terms: Griess reagent forms a coloured azo dye with nitrite.

Data set [2] concerns the target T1, Broad substrate specificity ATP-binding cassette transporter ABCG2 (Homo sapiens, UniProt Q9UNQ0).
T1 sequence (Q9UNQ0 whole entry): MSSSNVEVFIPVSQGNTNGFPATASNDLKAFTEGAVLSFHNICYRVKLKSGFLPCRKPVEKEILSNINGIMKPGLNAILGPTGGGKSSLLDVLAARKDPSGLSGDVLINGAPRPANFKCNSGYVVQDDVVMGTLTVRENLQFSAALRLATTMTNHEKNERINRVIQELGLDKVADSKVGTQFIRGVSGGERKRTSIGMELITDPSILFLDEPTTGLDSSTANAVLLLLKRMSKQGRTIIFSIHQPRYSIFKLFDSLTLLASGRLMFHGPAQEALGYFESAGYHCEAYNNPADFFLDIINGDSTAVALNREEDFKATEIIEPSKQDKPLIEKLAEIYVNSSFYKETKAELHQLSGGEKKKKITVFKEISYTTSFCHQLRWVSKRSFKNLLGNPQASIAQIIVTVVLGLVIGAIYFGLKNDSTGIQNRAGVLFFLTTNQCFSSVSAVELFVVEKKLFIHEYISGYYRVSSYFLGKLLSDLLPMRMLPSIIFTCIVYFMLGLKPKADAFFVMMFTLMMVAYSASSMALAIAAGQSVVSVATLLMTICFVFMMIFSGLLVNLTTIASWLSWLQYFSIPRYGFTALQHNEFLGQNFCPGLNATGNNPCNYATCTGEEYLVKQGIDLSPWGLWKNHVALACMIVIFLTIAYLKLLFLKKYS
The data set can be described thus: Inhibition of BCRP in 7 mW/cm'2 irradiated human M14 cells assessed as nitration of tyrosine in BCRP at 5 uM measured after 20 mins by immunoblotting. The procedure, abridged: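 M14 melanoma cells held 20 min at room temperature in PBS under 400 nm light (7 mW/cm2) with 5 μM compound, alone or with equimolar doxorubicin. Nitrated ABC transporters (Pgp, MRP1, MRP4, BCRP) detected by immunoblot.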

In data set [3] the target is T2, ATP-binding cassette sub-family C member 4 (Homo sapiens, UniProt O15439).
T2 sequence (O15439 whole entry): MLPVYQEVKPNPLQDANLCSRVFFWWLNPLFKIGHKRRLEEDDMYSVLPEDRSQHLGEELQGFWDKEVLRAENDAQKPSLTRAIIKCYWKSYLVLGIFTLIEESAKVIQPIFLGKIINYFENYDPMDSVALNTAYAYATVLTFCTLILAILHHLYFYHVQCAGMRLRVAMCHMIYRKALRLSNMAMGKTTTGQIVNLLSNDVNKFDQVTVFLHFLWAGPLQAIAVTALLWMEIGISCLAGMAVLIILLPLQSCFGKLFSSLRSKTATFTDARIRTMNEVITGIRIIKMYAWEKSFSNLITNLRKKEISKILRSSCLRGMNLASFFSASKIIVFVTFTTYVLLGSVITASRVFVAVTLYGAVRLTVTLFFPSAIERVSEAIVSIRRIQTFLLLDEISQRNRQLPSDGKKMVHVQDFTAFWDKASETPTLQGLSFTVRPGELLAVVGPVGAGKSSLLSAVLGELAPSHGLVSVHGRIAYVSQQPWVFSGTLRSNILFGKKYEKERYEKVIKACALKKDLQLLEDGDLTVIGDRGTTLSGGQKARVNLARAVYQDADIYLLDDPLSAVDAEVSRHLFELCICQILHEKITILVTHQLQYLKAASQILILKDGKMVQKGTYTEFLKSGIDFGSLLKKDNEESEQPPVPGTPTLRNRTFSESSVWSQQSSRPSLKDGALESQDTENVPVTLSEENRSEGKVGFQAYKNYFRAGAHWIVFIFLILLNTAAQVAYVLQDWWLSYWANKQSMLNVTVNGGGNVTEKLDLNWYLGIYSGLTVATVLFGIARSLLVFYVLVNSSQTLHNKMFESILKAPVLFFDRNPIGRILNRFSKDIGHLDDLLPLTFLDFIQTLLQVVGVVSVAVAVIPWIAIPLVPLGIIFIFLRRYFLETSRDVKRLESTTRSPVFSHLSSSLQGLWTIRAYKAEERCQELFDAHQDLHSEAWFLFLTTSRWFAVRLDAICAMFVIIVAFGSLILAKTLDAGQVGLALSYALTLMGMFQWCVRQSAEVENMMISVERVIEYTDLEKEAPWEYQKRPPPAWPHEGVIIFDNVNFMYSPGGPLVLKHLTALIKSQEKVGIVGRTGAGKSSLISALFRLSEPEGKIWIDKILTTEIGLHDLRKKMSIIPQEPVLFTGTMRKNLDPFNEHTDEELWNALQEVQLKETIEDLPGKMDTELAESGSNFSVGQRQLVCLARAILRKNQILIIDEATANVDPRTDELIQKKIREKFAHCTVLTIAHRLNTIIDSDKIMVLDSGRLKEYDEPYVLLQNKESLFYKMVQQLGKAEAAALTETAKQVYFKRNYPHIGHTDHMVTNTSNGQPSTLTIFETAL
Briefly: Inhibition of MRP4 in 7 mW/cm'2 irradiated human M14 cells assessed as reduction in MRP4 ATPase activity at 5 uM measured after 20 mins by spectrophotometric method. The procedure, abridged: (§2)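 M14 melanoma cells held 20 min at room temperature in PBS under 400 nm light (7 mW/cm2) with 5 μM compound, alone or with equimolar doxorubicin. Transporter ATPase activity then measured; n = 3.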

Data set [4] in a line: Stability in pH 7.4 PBS irradiated with 7 mW/cm2 light assessed as bleaching in NOP1 band at 10 uM up to 60 mins in presence of calf thymus DNA by absorption spectrum method. The class given is physicochemical. Particulars: buffer, pH 7.4, 1 h. The procedure, abridged: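 Absorption spectra recorded after 0, 30, 40, 50 and 60 min irradiation at λexc 405 nm. Solution at 10 μM with 18 μM ct-DNA in PBS (pH 7.4, 10 mM, 3% DMSO).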

Data set [5] in a line: Solubility of the compound in PBS with 3% DMSO. The class given is physicochemical. Particulars: buffer.
Data set [6] in a line: Induction of NO release in pH 7.4 PBS irradiated with 7 mW/cm2 light at 100 uM after 0.5 hrs by Griess assay. The procedure, abridged:
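Cell-free solution, 100 μM, in PBS (pH 7.4, 10 mM, 3% DMSO) irradiated at 400 nm (7 mW/cm2) for varying times. Nitrite generated is quantified by Griess assay.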

The species entered for another data set is Bos taurus. Briefly: Binding affinity to calf thymus duplex DNA at 10 uM by fluorescence spectroscopic method.
A further data set deals with M14. The data set can be described thus: Dark toxicity in human M14 cells assessed as increase in nitrite levels at 5 uM measured after 20 mins in presence of doxorubicin by Griess reagent based spectrophotometric method. In kind it is cell-based. Particulars: m14, 20 min. The procedure, abridged: as §1
Data set [7] is filed under the species Homo sapiens. Briefly: Inhibition of Pgp in 7 mW/cm'2 irradiated human M14 cells assessed as reduction in ATPase activity at 5 uM measured after 20 mins in presence of doxorubicin by immunoblotting. The procedure, abridged: as §2
A general note: A western blot detects proteins with antibodies after separation by electrophoresis.

The source made the active and inactive calls. The rule behind the calls is not given here.

Regarding `COc1cccc2c1C(=O)c1c(O)c3c(c(O)c1C2=O)C[C@@](O)(C(=O)COC(=O)c1ccc(C(=O)NCCCNc2ccc([N+](=O)[O-])c(C(F)(F)F)c2)cc1)C[C@@H]3O[C@H]1C[C@H](N)[C@H](O)[C@H](C)O1.Cl`, the inhibition entry in the data set listed under Homo sapiens [1] is “Active”. Moreover, the “inhibition (INH)” value in data set [2] and in data set [3] was “Active” throughout. The Stability entry in [4] is on record as “Stable”. Also, in data set [5], the solubility entry is reported as “Soluble”. Besides, the result (in data set [6]; in the data set filed under Bos taurus) was Active.

`NCCCNc1ccc([N+](=O)[O-])c(C(F)(F)F)c1`: the inhibition entry in the data set listed under Homo sapiens [1] and in the data set listed under Homo sapiens [7] was “Active” in each case. Further, the “inhibition (INH)” value in data set [2] and in data set [3] was “Active” each time. In addition, the result in [6] was Active. For the same molecule, the Activity entry with M14 is “Non-Toxic”.
